Measurements: ChEMBL document CHEMBL5058577, “EUbOPEN Chemogenomics Library 2 (Multiplex)” (2022)

Test system: U2OS
Assay: Multiplex assay against U2OS
Type: toxicity, cell-based
Settings: human
In short: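 Values for tubulin, mitochondrial-mass and membrane-permeability phenotypes are per cents of cells with healthy nuclei. These cells were identified by CellPathfinder machine-learning gating of live cells that had been stained at seeding with Hoechst33342, BioTracker Green Microtubule Cytoskeleton Dye, MitoTracker Red and Annexin V Alexa Fluor 680 and imaged on a CQ1 microscope at 37°C and 5% CO2 after compound addition. The gating first set Hoechst high-intensity objects apart from normal cells, then split normal cells into healthy, pyknosed or fragmented nuclei, and pyknosed cells into mitotic or apoptotic.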

[1] = 12 h, 1 µM, compound concentration 1 uM, replicate 1
[2] = 12 h, 1 µM, compound concentration 1 uM, replicate 2
[3] = 12 h, 10 µM, compound concentration 10 uM, replicate 1
[4] = 12 h, 10 µM, compound concentration 10 uM, replicate 2
[5] = 24 h, 1 µM, compound concentration 1 uM, replicate 1
[6] = 24 h, 1 µM, compound concentration 1 uM, replicate 2
[7] = 24 h, 10 µM, compound concentration 10 uM, replicate 1
[8] = 24 h, 10 µM, compound concentration 10 uM, replicate 2
[9] = 48 h, 1 µM, compound concentration 1 uM, replicate 1
[10] = 48 h, 1 µM, compound concentration 1 uM, replicate 2
[11] = 48 h, 10 µM, compound concentration 10 uM, replicate 1
[12] = 48 h, 10 µM, compound concentration 10 uM, replicate 2

Compound: COCCn1c(C)c(C)s/c1=N\C(=O)C1C(C)(C)C1(C)C
- Population Apoptotic (%) [1]: 88%
- Population Fragmented Nuclei (%) [1]: 24%
- Population Healthy Nuclei (%) [1]: 69%
- Population Hoechst High Intensity Objects (%) [1]: 0%
- Population Membrane Permeable-Phenotype (%) [1]: 8%
- Population Mitochondria Different-Phenotype (%) [1]: 1%
- Population Mitotic Cells (%) [1]: 11%
- Population Normal (%) [1]: 99%
- Population Pyknosed Nuclei (%) [1]: 6%
- Population Tubulin-Different-Phenotype (%) [1]: 3%
- Total Cell Count [1]: 271
- Population Apoptotic (%) [2]: 71%
- Population Fragmented Nuclei (%) [2]: 20%
- Population Healthy Nuclei (%) [2]: 74%
- Population Membrane Permeable-Phenotype (%) [2]: 11%
- Population Mitochondria Different-Phenotype (%) [2]: 3%
- Population Mitotic Cells (%) [2]: 28%
- Population Normal (%) [2]: 100%
- Population Pyknosed Nuclei (%) [2]: 5%
- Population Tubulin-Different-Phenotype (%) [2]: 5%
- Total Cell Count [2]: 135
- Population Apoptotic (%) [3]: 73%
- Population Fragmented Nuclei (%) [3]: 33%
- Population Healthy Nuclei (%) [3]: 52%
- Population Hoechst High Intensity Objects (%) [3]: 2%
- Population Membrane Permeable-Phenotype (%) [3]: 10%
- Population Mitochondria Different-Phenotype (%) [3]: 4%
- Population Mitotic Cells (%) [3]: 26%
- Population Normal (%) [3]: 97%
- Population Pyknosed Nuclei (%) [3]: 13%
- Population Tubulin-Different-Phenotype (%) [3]: 5%
- Total Cell Count [3]: 220
- Population Apoptotic (%) [4]: 80%
- Population Fragmented Nuclei (%) [4]: 20%
- Population Healthy Nuclei (%) [4]: 68%
- Population Hoechst High Intensity Objects (%) [4]: 0%
- Population Membrane Permeable-Phenotype (%) [4]: 9%
- Population Mitochondria Different-Phenotype (%) [4]: 3%
- Population Mitotic Cells (%) [4]: 20%
- Population Normal (%) [4]: 100%
- Population Pyknosed Nuclei (%) [4]: 11%
- Population Tubulin-Different-Phenotype (%) [4]: 4%
- Total Cell Count [4]: 135
- Population Apoptotic (%) [5]: 89%
- Population Fragmented Nuclei (%) [5]: 18%
- Population Healthy Nuclei (%) [5]: 75%
- Population Hoechst High Intensity Objects (%) [5]: 0%
- Population Membrane Permeable-Phenotype (%) [5]: 5%
- Population Mitochondria Different-Phenotype (%) [5]: 3%
- Population Mitotic Cells (%) [5]: 10%
- Population Normal (%) [5]: 99%
- Population Pyknosed Nuclei (%) [5]: 6%
- Population Tubulin-Different-Phenotype (%) [5]: 2%
- Total Cell Count [5]: 314
- Population Apoptotic (%) [6]: 83%
- Population Healthy Nuclei (%) [6]: 77%
- Population Membrane Permeable-Phenotype (%) [6]: 9%
- Population Mitotic Cells (%) [6]: 16%
- Population Pyknosed Nuclei (%) [6]: 3%
- Population Tubulin-Different-Phenotype (%) [6]: 4%
- Total Cell Count [6]: 157
- Population Apoptotic (%) [7]: 80%
- Population Fragmented Nuclei (%) [7]: 28%
- Population Healthy Nuclei (%) [7]: 58%
- Population Hoechst High Intensity Objects (%) [7]: 1%
- Population Membrane Permeable-Phenotype (%) [7]: 8%
- Population Mitochondria Different-Phenotype (%) [7]: 8%
- Population Mitotic Cells (%) [7]: 19%
- Population Normal (%) [7]: 98%
- Population Pyknosed Nuclei (%) [7]: 12%
- Population Tubulin-Different-Phenotype (%) [7]: 2%
- Total Cell Count [7]: 257
- Population Apoptotic (%) [8]: 88%
- Population Fragmented Nuclei (%) [8]: 21%
- Population Healthy Nuclei (%) [8]: 66%
- Population Membrane Permeable-Phenotype (%) [8]: 10%
- Population Mitochondria Different-Phenotype (%) [8]: 1%
- Population Mitotic Cells (%) [8]: 11%
- Population Tubulin-Different-Phenotype (%) [8]: 9%
- Total Cell Count [8]: 141
- Population Apoptotic (%) [9]: 94%
- Population Fragmented Nuclei (%) [9]: 12%
- Population Healthy Nuclei (%) [9]: 79%
- Population Hoechst High Intensity Objects (%) [9]: 1%
- Population Membrane Permeable-Phenotype (%) [9]: 5%
- Population Mitochondria Different-Phenotype (%) [9]: 2%
- Population Mitotic Cells (%) [9]: 5%
- Population Normal (%) [9]: 98%
- Population Pyknosed Nuclei (%) [9]: 8%
- Population Tubulin-Different-Phenotype (%) [9]: 4%
- Total Cell Count [9]: 459
- Population Apoptotic (%) [10]: 100%
- Population Fragmented Nuclei (%) [10]: 15%
- Population Membrane Permeable-Phenotype (%) [10]: 9%
- Population Mitochondria Different-Phenotype (%) [10]: 1%
- Population Mitotic Cells (%) [10]: 0%
- Population Pyknosed Nuclei (%) [10]: 4%
- Population Tubulin-Different-Phenotype (%) [10]: 5%
- Total Cell Count [10]: 218
- Population Apoptotic (%) [11]: 81%
- Population Fragmented Nuclei (%) [11]: 22%
- Population Healthy Nuclei (%) [11]: 62%
- Population Hoechst High Intensity Objects (%) [11]: 2%
- Population Membrane Permeable-Phenotype (%) [11]: 11%
- Population Mitochondria Different-Phenotype (%) [11]: 4%
- Population Mitotic Cells (%) [11]: 18%
- Population Normal (%) [11]: 97%
- Population Pyknosed Nuclei (%) [11]: 14%
- Population Tubulin-Different-Phenotype (%) [11]: 5%
- Total Cell Count [11]: 305
- Population Apoptotic (%) [12]: 96%
- Population Fragmented Nuclei (%) [12]: 15%
- Population Healthy Nuclei (%) [12]: 71%
- Population Hoechst High Intensity Objects (%) [12]: 1%
- Population Membrane Permeable-Phenotype (%) [12]: 4%
- Population Mitotic Cells (%) [12]: 4%
- Population Normal (%) [12]: 98%
- Population Pyknosed Nuclei (%) [12]: 12%
- Population Tubulin-Different-Phenotype (%) [12]: 2%
- Total Cell Count [12]: 206
